Measured values published in ChEMBL document CHEMBL5154824, “Design and synthesis of multifunctional microtubule targeting agents endowed with dual pro-apoptotic and anti-autophagic efficacy” (Eur J Med Chem, 2022).
The source made the active and inactive calls. The calls are words filed in the database; no cut-off is given here.

How the values were obtained:
HL-60 [1] = test: Induction of autophagy in human HL-60 cells assessed as increase in LC3-II protein level at 10 uM in presence of chloroquine […] by Immunoblotting analysis; format: functional, cell-based
Emu-TCL1 = test: Induction of apoptosis in mouse Emu-TCL1 cells model of CLL assessed as mitochondrial membrane depolarization at 10 uM after 48 hrs by TMRM dye based flow cytometric analysis; format: functional, cell-based
Outline: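 Splenocytes from Eμ-TCL1 leukaemic mice were treated with 10 μM or DMSO vehicle for 48 h, then TMRM-loaded. Flow cytometry gave the percentage of TMRM-low cells as mean ± SD (n = 3).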

HL-60 [2] = test: Induction of autophagy in human HL-60 cells assessed as increase in p62 protein level at 10 uM […] by Immunoblotting analysis; format: functional, cell-based
NIH3T3 = test: Cytotoxicity against mouse NIH3T3 cells assessed as inhibition of cell growth measured after 24 hrs by neutral red uptake assay; format: functional, cell-based; conditions: NIH3T3, 24 h
Outline: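 Neutral red uptake viability test. NIH3T3 fibroblasts or primary human oral epithelial cells were exposed to compound at 0.1 to 120 μM. EC50 was derived, with SD below 5%.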

[3] = Induction of Pro-apoptosis in human HL-60 cells assessed as increase in apoptotic cells at 10 uM after 48 hrs by Annexin-V/PI-staining based flow cytometry; format: functional
HL-60 [4] = test: Induction of autophagy in human HL-60 cells assessed as increase in LC3-II protein level at 10 uM measured up to 1 hr by Immunoblotting analysis; format: functional, cell-based
KYSE-520 cell line [5] = test: Induction of apoptosis in human KYSE520 cells assessed as increase in apoptotic cells at 3 to 10 uM after 72 hrs by Annexin V-FITC/PI staining based flow cytometry method; format: functional, cell-based; conditions: dose 3-10 µM
Outline: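 KYSE-520 cells were treated at 3 and 10 μM for 72 h, then analysed by flow cytometry after Annexin V/PI dual staining.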

SCC-4 [6] = test: Induction of autophagy in human SCC-4 cells assessed as increase in LC3-II to LC3-I ratio at 10 uM incubated for 30 mins in presence of EBSS followed by compound addition and measured after 3 hrs by Western blot analysis; format: functional, cell-based
Outline: (§1)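 SCC4 cells were pre-incubated with or without EBSS for 30 min, then given 10 μM compound, with 10 μM chloroquine as reference, for 3 h. LC3-I/II was assessed by Western blot with GAPDH loading control. The LC3-II/LC3-I ratio came from densitometry, as mean ± SEM of four experiments, with an unpaired one-tailed t-test.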

SCC-4 [7] = test: Induction of autophagy in human SCC-4 cells assessed as increase in LC3-II to LC3-I ratio at 10 uM in absence of EBSS measured after 3 hrs by Western blot analysis; format: functional, cell-based; outline: as §1
OE33 = test: Cytotoxicity against human OE33 cells assessed as inhibition of cell growth measured after 72 hrs by MTT assay; format: functional, cell-based; conditions: OE33, 72 h
Outline: (§2)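 Oesophageal adenocarcinoma lines were exposed to at least 8 increasing concentrations for 72 h. Viability was measured by MTT. IC50 is the mean ± SD of at least three independent experiments.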

KYSE-520 cell line [8] = test: Cytotoxicity against human KYSE520 cells assessed as inhibition of cell growth measured after 72 hrs by alamar blue viability assay; format: functional, cell-based; conditions: KYSE-520, 72 h
Outline: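 KYSE-520 oesophageal cells were exposed to at least 8 increasing concentrations for 48 h or 72 h. Viability was read out to give IC50, as the mean ± SD of at least three independent experiments.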

[9] = Cytotoxicity against human SKGT4 cells assessed as inhibition of cell growth measured after 72 hrs by MTT assay; format: functional, cell-based; conditions: SKGT4, 72 h; outline: as §2
[10] = biological target: Nuclear factor NF-kappa-B complex (Homo sapiens) (UniProt Q00653+P19838+Q04206); test: Inhibition of NF-kappaB phosphorylation in human HL-60 cells at 10 uM measured after 2 hrs by Immunoblotting analysis; format: cell-based
Nuclear factor NF-kappa-B complex (Homo sapiens), sequence (P19838 whole entry, looked up): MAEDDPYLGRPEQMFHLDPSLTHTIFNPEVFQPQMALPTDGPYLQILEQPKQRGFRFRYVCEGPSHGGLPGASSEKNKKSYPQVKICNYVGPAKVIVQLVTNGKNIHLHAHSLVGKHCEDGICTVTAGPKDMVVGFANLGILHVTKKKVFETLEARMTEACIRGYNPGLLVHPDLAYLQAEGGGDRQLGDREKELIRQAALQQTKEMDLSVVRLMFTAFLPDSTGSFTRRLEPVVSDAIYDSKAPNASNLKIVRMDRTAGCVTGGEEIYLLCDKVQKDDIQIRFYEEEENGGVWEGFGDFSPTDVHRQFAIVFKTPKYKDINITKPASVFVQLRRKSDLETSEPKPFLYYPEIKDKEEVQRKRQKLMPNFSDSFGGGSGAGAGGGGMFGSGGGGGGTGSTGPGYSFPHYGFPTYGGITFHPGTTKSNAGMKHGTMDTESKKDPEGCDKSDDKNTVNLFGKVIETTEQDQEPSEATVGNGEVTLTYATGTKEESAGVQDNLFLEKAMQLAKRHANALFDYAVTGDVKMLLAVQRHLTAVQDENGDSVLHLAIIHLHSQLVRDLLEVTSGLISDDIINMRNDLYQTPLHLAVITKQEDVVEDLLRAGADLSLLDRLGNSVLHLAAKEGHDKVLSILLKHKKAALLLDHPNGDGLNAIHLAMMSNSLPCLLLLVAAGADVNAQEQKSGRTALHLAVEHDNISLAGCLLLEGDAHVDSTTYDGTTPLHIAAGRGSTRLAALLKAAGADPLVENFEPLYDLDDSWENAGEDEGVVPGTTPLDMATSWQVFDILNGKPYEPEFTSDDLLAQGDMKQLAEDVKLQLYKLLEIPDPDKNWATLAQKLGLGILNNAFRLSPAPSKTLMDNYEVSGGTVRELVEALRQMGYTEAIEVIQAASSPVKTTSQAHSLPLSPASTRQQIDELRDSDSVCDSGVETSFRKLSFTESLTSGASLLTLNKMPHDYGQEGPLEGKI
Nuclear factor NF-kappa-B complex (Homo sapiens), sequence (Q00653 whole entry, looked up): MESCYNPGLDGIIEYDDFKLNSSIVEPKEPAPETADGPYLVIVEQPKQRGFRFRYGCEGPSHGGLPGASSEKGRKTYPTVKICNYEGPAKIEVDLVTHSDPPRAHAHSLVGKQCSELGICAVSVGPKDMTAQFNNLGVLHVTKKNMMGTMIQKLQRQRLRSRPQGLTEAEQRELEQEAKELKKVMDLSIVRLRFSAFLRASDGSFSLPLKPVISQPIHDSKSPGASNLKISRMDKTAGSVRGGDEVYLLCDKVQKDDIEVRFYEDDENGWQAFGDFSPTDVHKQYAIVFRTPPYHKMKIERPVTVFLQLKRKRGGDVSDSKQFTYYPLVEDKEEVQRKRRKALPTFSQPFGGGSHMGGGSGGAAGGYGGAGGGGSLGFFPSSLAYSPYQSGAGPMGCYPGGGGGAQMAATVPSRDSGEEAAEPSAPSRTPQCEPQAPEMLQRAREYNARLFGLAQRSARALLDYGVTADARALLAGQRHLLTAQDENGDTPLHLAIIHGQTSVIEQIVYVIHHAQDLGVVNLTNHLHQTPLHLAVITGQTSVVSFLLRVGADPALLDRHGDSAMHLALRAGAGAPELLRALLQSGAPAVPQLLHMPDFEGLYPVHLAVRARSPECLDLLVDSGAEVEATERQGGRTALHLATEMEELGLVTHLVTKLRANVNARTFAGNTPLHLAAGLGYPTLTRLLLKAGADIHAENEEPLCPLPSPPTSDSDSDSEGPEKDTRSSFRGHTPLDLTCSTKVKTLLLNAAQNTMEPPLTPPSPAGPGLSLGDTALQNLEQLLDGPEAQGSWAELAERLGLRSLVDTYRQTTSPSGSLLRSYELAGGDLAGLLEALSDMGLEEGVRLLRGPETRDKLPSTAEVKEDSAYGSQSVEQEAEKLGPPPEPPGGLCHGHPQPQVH
Nuclear factor NF-kappa-B complex (Homo sapiens), sequence (Q04206 whole entry, looked up): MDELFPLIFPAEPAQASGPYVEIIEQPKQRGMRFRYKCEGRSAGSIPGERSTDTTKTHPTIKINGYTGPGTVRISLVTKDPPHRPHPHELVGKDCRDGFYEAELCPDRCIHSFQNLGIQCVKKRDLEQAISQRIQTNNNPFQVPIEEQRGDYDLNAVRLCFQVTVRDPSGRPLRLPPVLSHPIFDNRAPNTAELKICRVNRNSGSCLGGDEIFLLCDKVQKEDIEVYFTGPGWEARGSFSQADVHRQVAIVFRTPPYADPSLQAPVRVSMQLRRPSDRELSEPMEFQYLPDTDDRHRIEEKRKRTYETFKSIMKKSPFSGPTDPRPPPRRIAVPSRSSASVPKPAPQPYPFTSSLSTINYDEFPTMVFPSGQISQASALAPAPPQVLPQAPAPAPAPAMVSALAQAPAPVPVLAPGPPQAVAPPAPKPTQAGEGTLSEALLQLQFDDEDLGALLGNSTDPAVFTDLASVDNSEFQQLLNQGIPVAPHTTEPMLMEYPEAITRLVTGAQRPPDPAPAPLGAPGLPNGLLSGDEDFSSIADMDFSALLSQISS
Outline: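 HL-60 cells were treated at 10 μM or with DMSO vehicle for 2 h. Phospho-NF-κB and phospho-Erk1/2 were immunoblotted and quantified by densitometry relative to β-tubulin. Data are mean ± SD (n = 2), analysed by one-way ANOVA.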

OE19 = test: Cytotoxicity against human OE19 cells assessed as inhibition of cell growth measured after 72 hrs by MTT assay; format: functional, cell-based; conditions: OE19, 72 h; outline: as §2
[11] = Induction of Pro-apoptosis in human HL-60 cells assessed as increase in apoptotic cells at 10 uM after 24 hrs by TMRM dye based flow cytometric analysis; format: functional
[12] = Induction of Pro-apoptosis in human HL-60 cells assessed as increase in apoptotic cells at 25 uM after 24 hrs by TMRM dye based flow cytometric analysis; format: functional
[13] = Ratio of IC50 for cytotoxicity against human HeLa cells overexpressing tubulin beta3 assessed as inhibition of cell growth measured after 48 hrs to IC50 for cytotoxicity against human HeLa cells assessed as inhibition of cell growth measured after 48 hrs; format: functional
Outline: (§3)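 MTT assay: cells exposed to increasing compound concentrations for 48 h. Lines were A2780 and its P-gp-overexpressing A2780AD counterpart, and HeLa and HeLa β3 (tubulin β3-overexpressing). IC50 is the mean ± SD of three independent experiments. R/S is the IC50 in the resistant line divided by that in the parental line.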

A2780 [14] = test: Cytotoxicity against human A2780 cells assessed as inhibition of cell growth measured after 48 hrs by MTT assay; format: functional, cell-based; conditions: A2780, 48 h
Outline: (§4)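 MTT assay. Cells were exposed for 48 h to increasing concentrations of compound. Ovarian A2780 was paired with its P-gp-overexpressing A2780AD counterpart, and HeLa with HeLa β3, which overexpresses the tubulin β3 isotype. IC50 is the mean ± SD of three independent experiments.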

HeLa [15] = test: Cytotoxicity against human HeLa cells assessed as inhibition of cell growth measured after 48 hrs by MTT assay; format: functional, cell-based; outline: as §4
[16] = Ratio of IC50 for cytotoxicity against human […] assessed as inhibition of cell growth measured after 48 hrs to IC50 for cytotoxicity against human A2780 cells assessed as inhibition of cell growth measured after 48 hrs; format: functional; outline: as §3
A2780 [17] = test: Cytotoxicity against human A2780AD cells assessed as inhibition of cell growth measured after 48 hrs by MTT assay; format: functional, cell-based; conditions: A2780, 48 h; outline: as §4
HeLa [18] = test: Cytotoxicity against human HeLa cells overexpressing tubulin beta3 assessed as inhibition of cell growth measured after 48 hrs by MTT assay; format: functional, cell-based; outline: as §4
A549 = test: Cytotoxicity against human A549 cells assessed as inhibition of cell growth measured after 48 hrs by MTT assay; format: functional, cell-based; conditions: A549, 48 h
Tubulin (Homo sapiens) = Tubulin (Homo sapiens) (UniProt P68371+Q9H4B7+P0DPH7+P68366+Q13509+Q71U36+P04350+Q3ZCM7+P07437+P68363+Q9BQE3+Q6PEY2+Q13885+Q9BVA1+Q9BUF5); test: Binding affinity to microtubule polymerization (unknown origin) assessed as formation of microtubule at 27.5 uM measured for 2 hrs by plate reader method; format: protein-complex assay
Outline: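 25 μM tubulin in GAB buffer with compound at 27.5 μM or DMSO vehicle; podophyllotoxin 27.5 μM as destabiliser control. Polymerisation started by raising temperature from 4 to 37 °C at time 0; microtubule formation followed as absorbance increase over time.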

SCC-4 [19] = test: Induction of apoptosis in human SCC-4 cells assessed as increase in apoptotic cells at 0.5 uM after 48 hrs by Annexin V-FITC/PI staining based flow cytometry method; format: functional, cell-based
Outline: (§5)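 SCC4 cells were treated at 0.5 or 2 μM for 48 h, then stained with Annexin V/PI and analysed by flow cytometry. Data are mean ± SEM of three independent experiments, with an unpaired one-tailed t-test versus vehicle.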

SCC-4 [20] = test: Induction of apoptosis in human SCC-4 cells assessed as increase in apoptotic cells at 2 uM after 48 hrs by Annexin V-FITC/PI staining based flow cytometry method; format: functional, cell-based; outline: as §5
SCC-4 [21] = test: Cytotoxicity against human SCC-4 cells assessed as reduction in cell viability measured after 48 hrs by alamar blue viability assay; format: functional, cell-based; conditions: SCC-4, 48 h
Outline: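 Oral squamous carcinoma cells were exposed for 48 h to at least 8 increasing concentrations. Viability was read by AlamarBlue. IC50 is the concentration that halves viability, taken as the mean ± SD of at least three independent experiments.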

Row | Structure (SMILES) | Activity (HL-60 [1]) | Activity (Emu-TCL1) | Activity (HL-60 [2]) | EC50 (NIH3T3) [nM] | Activity [3] | Activity (HL-60 [4]) | Activity [11] | also measured
1 | O=C(OC1=C(c2cccc3ncccc23)Oc2cc3ccccc3cc2-n2cccc21)c1cccnc1 | Active | Active | Active | 6000 | >=70% | Active | – | –
2 | CC(=O)OC1=C(c2cccc3ncccc23)Oc2cc3ccccc3cc2-n2cccc21 | Active | Active | Active | – | >=70% | Active | – | Activity (KYSE-520 cell line [5]): Active; Activity (SCC-4 [6]): Active; Activity (SCC-4 [7]): Active; IC50 (OE33): 320 nM; IC50 (KYSE-520 cell line [8]): 138000 nM; IC50 [9]: 510 nM; inhibition [10]: Active; IC50 (OE19): 730 nM
3 | CC(=O)OC1=C(c2cccc3ccccc23)Oc2cc3ccccc3cc2-n2cccc21 | Active | Active | Active | – | >=70% | Active | >=50% | inhibition [10]: Active
4 | CC(=O)OC1=C(c2cccc3ccccc23)Oc2cc3c(cc2-n2cccc21)OCCO3 | – | – | – | 100 | – | – | >=50% | Activity [12]: >=50%
5 | CC(=O)OC1=C(c2cccc3ccccc23)Oc2cc3c(cc2-n2cccc21)OCO3 | – | – | – | 150 | – | – | >=50% | Activity [12]: >=50%
6 | CCN(CC)C(=O)OC1=C(c2cccc3ccccc23)Oc2ccc(N3CCN(C)CC3)cc2-n2cccc21 | – | Active | – | 5000 | <30% | – | – | –
7 | COc1cc([C@@H]2c3cc4c(cc3[C@H](O)[C@H]3COC(=O)[C@H]23)OCO4)cc(OC)c1OC [PODOFILOX] | – | – | – | – | – | – | – | Ratio IC50 [13]: 0.82; IC50 (A2780 [14]): 15 nM; IC50 (HeLa [15]): 17 nM; Ratio IC50 [16]: 1.33; IC50 (A2780 [17]): 20 nM; IC50 (HeLa [18]): 14 nM; IC50 (A549): 12 nM; Activity (Tubulin (Homo sapiens)): Active
8 | CC(=O)OC1=C(c2cccc3cccnc23)Oc2cc3ccccc3cc2-n2cccc21 | – | – | – | – | >=70% | – | – | Activity (SCC-4 [19]): Active; Activity (SCC-4 [20]): Active; IC50 (SCC-4 [21]): 130 nM; Activity (SCC-4 [6]): Active; Activity (SCC-4 [7]): Active
